Reference: ChEMBL document CHEMBL4396883, “Discovery of CDK5 Inhibitors through Structure-Guided Approach” (ACS Med Chem Lett, 2019)
Activity calls are given as the source filed them. The rule behind the calls is not given here.

Key:
[1] = target: Cyclin-dependent kinase 1/cyclin B1 (Homo sapiens, UniProt P06493); experiment: Inhibition of CDK1/CyclinB1 (unknown origin) using histone H1 (GGGPATPKKAKKL) as substrate incubated for 80 mins in presence of ATP by ADP-Glo kinase assay; assay type: protein-complex assay
[2] = target: Cyclin-dependent kinase 2/cyclin E1 (Homo sapiens, UniProt P24941); experiment: Inhibition of CDK2/Cyclin E (unknown origin) incubated for 30 to 120 mins in presence of ATP by ADP-Glo kinase assay; assay type: protein-complex assay
MV4-11 = experiment: Antiproliferative activity against human MV4-11 cells assessed as growth inhibition measured after 72 hrs by resazurin assay; assay type: functional; conditions: MV4-11, 72 h
Method in brief: (§1)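 Leukemia cells exposed to compound for 72 h; viability read by resazurin reduction. GI50 (concentration giving 50% inhibition of proliferation) reported as mean ± SD of three independent experiments.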

CDK2/Cyclin A2 = CDK2/Cyclin A2 (Homo sapiens, UniProt P24941); experiment: Inhibition of recombinant full length N-terminal GST tagged human CDK2/CyclinA expressed in baculovirus infected sf9 cells using histone H1 as substrate measured after 30 mins in presence of ATP by ADP-Glo kinase assay
Method in brief: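 CDK2/cyclin A kinase inhibition; Ki values from the average of at least two experiments.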

CDK7/Cyclin H/MNAT1 = CDK7/Cyclin H/MNAT1 (Homo sapiens, UniProt P50613); experiment: Inhibition of CDK7/cyclinH/MAT1 (unknown origin) using RBER-IRStide as substrate incubated for 120 mins in presence of ATP by ADP-Glo kinase assay; assay type: protein-complex assay
CDK9/cyclin T1 = CDK9/cyclin T1 (Homo sapiens, UniProt P50750); experiment: Inhibition of human recombinant full length N-terminal GST His6 fused CDK9 (M1 to F372 residues/ N-terminal His6 tagged Cyclin T1 (M1 to K726 residues) expressed in sf9 cells using RBER-IRStide as substrate incubated for 90 mins in presence of ATP by ADP-Glo kinase assay
[3] = target: Cyclin-dependent kinase 4/cyclin D1 (Homo sapiens, UniProt P11802); experiment: Inhibition of human recombinant N-terminal GST-tagged CDK4 (S4-E303 residues)/Cyclin D1 (Q4-I295 residues) expressed in sf9 cells using RB-CTF as substrate incubated for 90 mins in presence of ATP by ADP-Glo kinase assay
CDK6/cyclin D3 = CDK6/cyclin D3 (Homo sapiens, UniProt Q00534); experiment: Inhibition of human recombinant N-terminal GST-tagged CDK6 (M1-A326 residues) and His6 tagged Cyclin D3 (M1-L292 residues) expressed in sf9 cells using histone H1 (GGGPATPKKAKKL) as substrate incubated for 60 mins in presence of ATP by ADP-Glo kinase assay
[4] = target: CDK2/Cyclin A2 (Homo sapiens) (UniProt P24941+P20248); experiment: Inhibition of recombinant full length N-terminal GST tagged human CDK2/CyclinA expressed in baculovirus infected sf9 cells using histone H1 as substrate at 10 uM measured after 30 mins in presence of ATP by ADP-Glo kinase assay relative to control
[5] = target: T1, Cyclin-dependent kinase 5/CDK5 activator 1 (Homo sapiens, UniProt Q00535+Q15078); experiment: Inhibition of recombinant full length N-terminal GST tagged human CDK5/p25 expressed in baculovirus infected sf9 cells using histone H1 as substrate at 10 uM measured after 60 mins in presence of ATP by ADP-Glo kinase assay relative to control
Target sequence in this assay (Q00535 whole entry): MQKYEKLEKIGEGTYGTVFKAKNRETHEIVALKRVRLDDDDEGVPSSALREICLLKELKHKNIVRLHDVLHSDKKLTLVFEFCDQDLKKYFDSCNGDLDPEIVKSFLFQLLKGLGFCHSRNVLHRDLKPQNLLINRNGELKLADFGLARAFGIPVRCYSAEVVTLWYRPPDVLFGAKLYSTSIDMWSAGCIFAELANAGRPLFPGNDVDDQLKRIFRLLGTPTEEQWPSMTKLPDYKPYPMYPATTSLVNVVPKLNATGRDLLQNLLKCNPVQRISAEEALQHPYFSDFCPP
Target sequence in this assay (Q15078 99-307 partner limits assumed): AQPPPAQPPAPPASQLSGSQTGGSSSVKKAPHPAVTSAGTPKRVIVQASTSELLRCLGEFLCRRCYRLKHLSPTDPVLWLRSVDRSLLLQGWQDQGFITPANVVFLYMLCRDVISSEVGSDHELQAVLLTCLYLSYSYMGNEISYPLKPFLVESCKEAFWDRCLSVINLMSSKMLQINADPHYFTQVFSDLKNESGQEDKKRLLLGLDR

[6] = target: Cyclin-dependent kinase 5/CDK5 activator 1 (Homo sapiens, UniProt Q00535); experiment: (§2) Inhibition of recombinant full length N-terminal GST tagged human CDK5/p25 expressed in baculovirus infected sf9 cells using histone H1 as substrate measured after 60 mins in presence of ATP by ADP-Glo kinase assay; assay type: cell-based
MOLM-13 = experiment: Antiproliferative activity against human MOLM13 cells assessed as growth inhibition measured after 72 hrs by resazurin assay; assay type: functional; conditions: MOLM-13, 72 h; method in brief: as §1
[7] = target: T1, Cyclin-dependent kinase 5/CDK5 activator 1; experiment: as §2; assay type: cell-based; conditions: sf9
Target sequence in this assay (Q00535 whole entry): as the sequence (Q00535 whole entry) above
Target sequence in this assay (Q15078 whole entry): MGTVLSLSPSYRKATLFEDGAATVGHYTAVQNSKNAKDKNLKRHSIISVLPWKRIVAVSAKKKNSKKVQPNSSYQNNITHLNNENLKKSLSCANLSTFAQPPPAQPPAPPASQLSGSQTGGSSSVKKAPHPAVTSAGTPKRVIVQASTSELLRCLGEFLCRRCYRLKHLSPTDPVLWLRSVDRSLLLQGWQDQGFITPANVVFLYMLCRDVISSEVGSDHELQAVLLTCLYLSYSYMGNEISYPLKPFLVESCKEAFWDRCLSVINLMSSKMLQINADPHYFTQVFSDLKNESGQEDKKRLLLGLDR

CDK6/cyclin D3, sequence (P30281 whole entry, the tested form may be a part): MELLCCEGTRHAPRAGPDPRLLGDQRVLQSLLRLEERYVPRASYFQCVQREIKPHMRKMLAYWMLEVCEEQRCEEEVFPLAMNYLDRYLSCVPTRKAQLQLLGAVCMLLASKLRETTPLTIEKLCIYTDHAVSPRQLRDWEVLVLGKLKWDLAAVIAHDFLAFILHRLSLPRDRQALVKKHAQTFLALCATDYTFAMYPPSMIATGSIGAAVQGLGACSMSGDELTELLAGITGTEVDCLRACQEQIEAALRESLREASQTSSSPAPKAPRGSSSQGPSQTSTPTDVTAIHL
CDK6/cyclin D3, sequence (Q00534 whole entry, the tested form may be a part): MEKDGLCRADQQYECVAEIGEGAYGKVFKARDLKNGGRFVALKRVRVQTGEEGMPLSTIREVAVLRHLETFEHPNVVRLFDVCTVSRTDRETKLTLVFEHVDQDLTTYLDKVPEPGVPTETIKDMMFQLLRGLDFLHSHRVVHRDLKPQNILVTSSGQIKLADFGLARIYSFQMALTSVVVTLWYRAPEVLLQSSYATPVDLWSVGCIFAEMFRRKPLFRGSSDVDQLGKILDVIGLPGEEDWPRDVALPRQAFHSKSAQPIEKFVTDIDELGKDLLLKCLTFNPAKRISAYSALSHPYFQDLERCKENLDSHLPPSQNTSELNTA
Cyclin-dependent kinase 5/CDK5 activator 1 (Homo sapiens, UniProt Q00535), sequence (Q00535 whole entry): as the sequence (Q00535 whole entry) above
Cyclin-dependent kinase 5/CDK5 activator 1 (Homo sapiens, UniProt Q00535), sequence (Q15078 whole entry, further chain): as the sequence (Q15078 whole entry) above
CDK9/cyclin T1, sequence (O60563 whole entry, the tested form may be a part): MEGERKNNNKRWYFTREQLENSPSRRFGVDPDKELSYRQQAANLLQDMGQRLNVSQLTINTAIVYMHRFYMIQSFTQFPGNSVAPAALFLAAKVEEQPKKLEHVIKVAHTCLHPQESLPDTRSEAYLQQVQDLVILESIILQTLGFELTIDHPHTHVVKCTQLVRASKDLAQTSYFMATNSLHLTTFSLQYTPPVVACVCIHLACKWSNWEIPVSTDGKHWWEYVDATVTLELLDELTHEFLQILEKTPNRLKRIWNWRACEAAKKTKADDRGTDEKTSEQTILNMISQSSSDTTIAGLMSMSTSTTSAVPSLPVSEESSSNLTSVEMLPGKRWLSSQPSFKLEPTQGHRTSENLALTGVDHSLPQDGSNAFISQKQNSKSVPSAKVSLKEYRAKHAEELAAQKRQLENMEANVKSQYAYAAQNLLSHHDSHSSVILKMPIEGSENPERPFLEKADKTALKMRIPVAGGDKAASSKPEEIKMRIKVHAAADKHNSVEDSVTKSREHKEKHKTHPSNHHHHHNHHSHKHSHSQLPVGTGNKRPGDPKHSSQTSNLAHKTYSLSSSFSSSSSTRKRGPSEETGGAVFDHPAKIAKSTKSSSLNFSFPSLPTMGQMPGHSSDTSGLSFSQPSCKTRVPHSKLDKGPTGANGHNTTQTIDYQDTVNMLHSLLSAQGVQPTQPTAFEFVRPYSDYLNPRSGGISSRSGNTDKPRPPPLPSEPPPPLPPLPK
CDK9/cyclin T1, sequence (P50750 whole entry, the tested form may be a part): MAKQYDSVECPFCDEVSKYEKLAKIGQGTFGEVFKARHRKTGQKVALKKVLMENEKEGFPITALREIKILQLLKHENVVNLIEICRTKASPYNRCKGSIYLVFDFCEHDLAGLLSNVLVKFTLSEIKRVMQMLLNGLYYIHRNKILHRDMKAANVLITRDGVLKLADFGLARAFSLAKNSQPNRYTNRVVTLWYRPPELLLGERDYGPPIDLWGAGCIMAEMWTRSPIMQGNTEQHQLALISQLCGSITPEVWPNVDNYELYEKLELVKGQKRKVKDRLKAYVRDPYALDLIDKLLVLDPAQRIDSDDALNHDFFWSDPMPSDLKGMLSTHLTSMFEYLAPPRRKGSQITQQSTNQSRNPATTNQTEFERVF
CDK7/Cyclin H/MNAT1, sequence (P51946 whole entry, the tested form may be a part): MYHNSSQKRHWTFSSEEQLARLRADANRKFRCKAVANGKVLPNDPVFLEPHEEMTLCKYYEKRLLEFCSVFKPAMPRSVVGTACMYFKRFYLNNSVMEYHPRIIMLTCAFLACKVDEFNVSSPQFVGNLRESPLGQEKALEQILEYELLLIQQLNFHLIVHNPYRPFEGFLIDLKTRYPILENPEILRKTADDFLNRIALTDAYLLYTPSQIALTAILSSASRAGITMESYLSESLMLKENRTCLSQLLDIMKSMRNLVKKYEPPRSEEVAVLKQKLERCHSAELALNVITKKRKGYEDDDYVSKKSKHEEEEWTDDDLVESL
CDK7/Cyclin H/MNAT1, sequence (P50613 whole entry, the tested form may be a part): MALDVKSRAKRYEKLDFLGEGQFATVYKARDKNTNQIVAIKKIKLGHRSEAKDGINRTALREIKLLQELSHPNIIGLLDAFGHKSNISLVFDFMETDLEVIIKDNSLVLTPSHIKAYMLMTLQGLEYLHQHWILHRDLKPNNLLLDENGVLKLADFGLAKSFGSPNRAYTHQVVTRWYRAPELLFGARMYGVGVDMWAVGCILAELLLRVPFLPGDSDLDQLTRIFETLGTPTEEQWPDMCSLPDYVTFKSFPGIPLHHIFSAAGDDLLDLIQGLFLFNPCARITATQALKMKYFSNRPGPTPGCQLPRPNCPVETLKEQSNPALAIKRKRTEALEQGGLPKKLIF
CDK7/Cyclin H/MNAT1, sequence (P51948 whole entry, further chain, the tested form may be a part): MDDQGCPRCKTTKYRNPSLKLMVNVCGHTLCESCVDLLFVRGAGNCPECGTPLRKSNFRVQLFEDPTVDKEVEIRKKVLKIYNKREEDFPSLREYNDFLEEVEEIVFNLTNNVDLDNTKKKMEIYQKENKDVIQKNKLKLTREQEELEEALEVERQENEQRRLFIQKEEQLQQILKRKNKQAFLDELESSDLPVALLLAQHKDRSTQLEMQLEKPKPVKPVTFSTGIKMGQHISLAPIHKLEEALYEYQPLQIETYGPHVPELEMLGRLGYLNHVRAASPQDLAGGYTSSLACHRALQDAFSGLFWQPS
Cyclin-dependent kinase 4/cyclin D1, sequence (P11802 whole entry, the tested form may be a part): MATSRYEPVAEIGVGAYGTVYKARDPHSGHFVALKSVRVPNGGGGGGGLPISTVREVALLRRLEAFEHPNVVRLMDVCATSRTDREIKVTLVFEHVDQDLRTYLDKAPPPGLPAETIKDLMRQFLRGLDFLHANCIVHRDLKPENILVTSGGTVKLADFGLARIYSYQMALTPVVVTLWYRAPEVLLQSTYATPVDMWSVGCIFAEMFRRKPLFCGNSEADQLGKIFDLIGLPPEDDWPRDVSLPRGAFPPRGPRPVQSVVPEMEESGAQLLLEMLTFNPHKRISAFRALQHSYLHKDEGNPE
Cyclin-dependent kinase 4/cyclin D1, sequence (P24385 whole entry, further chain, the tested form may be a part): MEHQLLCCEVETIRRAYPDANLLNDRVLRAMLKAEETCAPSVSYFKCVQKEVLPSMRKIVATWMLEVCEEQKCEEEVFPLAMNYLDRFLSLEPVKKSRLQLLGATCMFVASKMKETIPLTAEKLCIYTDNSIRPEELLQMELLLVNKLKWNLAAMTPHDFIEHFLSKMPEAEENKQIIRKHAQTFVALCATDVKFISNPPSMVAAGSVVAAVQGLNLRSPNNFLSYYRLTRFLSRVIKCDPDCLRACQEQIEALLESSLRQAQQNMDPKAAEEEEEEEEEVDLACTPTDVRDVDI

Row | GI50 (MV4-11) | inhibition [4] | inhibition [5] | Ki [6] | SMILES | other results
1 | 2.28 µM | 93% | 85% | 1.01 µM | COc1cccc(Nc2ncc3c(n2)CCCC3)c1 | Ki [1]: > 5 µM; Ki [2]: > 5 µM; Ki (CDK2/Cyclin A2): 1.11 µM; Ki (CDK7/Cyclin H/MNAT1): > 5 µM; Ki (CDK9/cyclin T1): > 5 µM; Ki [3]: > 5 µM; Ki (CDK6/cyclin D3): > 5 µM
2 | – | 7% | 6% | – | FC(F)(F)c1ccc(Nc2ncc3c(n2)CCCC3)cc1 | –
3 | 3.5 µM | 87% | 83% | 1.26 µM | O=[N+]([O-])c1cccc(Nc2ncc3c(n2)CCCC3)c1 | Ki [1]: > 5 µM; Ki [2]: > 5 µM; Ki (CDK2/Cyclin A2): 1.1 µM; Ki (CDK7/Cyclin H/MNAT1): > 5 µM; Ki (CDK9/cyclin T1): > 5 µM; Ki [3]: > 5 µM; Ki (CDK6/cyclin D3): > 5 µM
4 | 6 µM | 58% | 77% | 1.44 µM | Cc1ccc(Nc2ncc3c(n2)CCCC3)cc1 | Ki [1]: > 5 µM; Ki [2]: > 5 µM; Ki (CDK2/Cyclin A2): 4.54 µM; Ki (CDK7/Cyclin H/MNAT1): > 5 µM; Ki (CDK9/cyclin T1): > 5 µM; Ki [3]: > 5 µM; Ki (CDK6/cyclin D3): > 5 µM
5 | 2.6 µM | 39% | 78% | 1.23 µM | CCc1cccc(Nc2ncc3c(n2)CCCC3)c1 | Ki [1]: > 5 µM; Ki [2]: > 5 µM; Ki (CDK2/Cyclin A2): > 5 µM; Ki (CDK7/Cyclin H/MNAT1): > 5 µM; Ki (CDK9/cyclin T1): > 5 µM; Ki [3]: > 5 µM; Ki (CDK6/cyclin D3): > 5 µM
6 | – | 2% | 4% | – | CCOc1ccccc1Nc1ncc2c(n1)CCCC2 | –
7 | 9.83 µM | – | – | 0.88 µM | c1ccc(Nc2ncc3c(n2)CCCC3)cc1 | GI50 (MOLM-13): 5.63 µM; IC50 [6]: 1.76 µM
8 | > 10 µM | 54% | 82% | 0.99 µM | Cc1ccccc1Nc1ncc2c(n1)CCCC2 | Ki [1]: > 5 µM; Ki [2]: > 5 µM; Ki (CDK2/Cyclin A2): 4.12 µM; Ki (CDK7/Cyclin H/MNAT1): > 5 µM; Ki (CDK9/cyclin T1): > 5 µM; Ki [3]: > 5 µM; Ki (CDK6/cyclin D3): > 5 µM
9 | – | 2% | 22% | – | COc1ccccc1Nc1ncc2c(n1)CCCC2 | –
10 | – | 3% | 1% | – | COc1ccc(Nc2ncc3c(n2)CCCC3)cc1 | –
11 | – | 7% | 5% | – | FC(F)(F)c1cccc(Nc2ncc3c(n2)CCCC3)c1 | –

Second part, the compound before the results:

Row | SMILES | GI50 (MV4-11) | inhibition [4] | inhibition [5] | Ki [6] | other results
12 | COc1ccc(Nc2ncc3c(n2)CCCC3)c(OC)c1F | – | 7% | 21% | – | –
13 | COc1ccc(Nc2ncc3c(n2)CCC3)cc1 | 0.84 µM | – | – | 1.72 µM | GI50 (MOLM-13): 1.1 µM
14 | Cc1c(Nc2ncc3c(n2)CCCC3)cccc1NS(C)(=O)=O | – | – | 63% | – | –
15 | FC(F)(F)c1ccccc1Nc1ncc2c(n1)CCCC2 | – | 8% | 10% | – | –
16 | COc1cc(Cl)ccc1Nc1ncc2c(n1)CCCC2 | – | inactive | 45% | – | –
17 | FC(F)(F)Oc1ccccc1Nc1ncc2c(n1)CCCC2 | – | inactive | 9% | – | –
18 | O=C(Nc1cccc(CN2CCCC2)c1)c1n[nH]c2ccccc12 | 8.62 µM | – | – | 2.03 µM | GI50 (MOLM-13): 3.83 µM
19 | CC1(C)CC(=O)c2cnc(NC(=O)c3ccc(F)cc3)nc2C1 | – | – | – | – | Ki [7]: Not Active
